Published values gathered from unrelated publications.
Compare with care: the assays were run in different laboratories.
CYP2C19: Cytochrome P450 2C19 (CYP2C19, Homo sapiens, UniProt P33261)
ERBB2: Receptor tyrosine-protein kinase erbB-2 (ERBB2, Homo sapiens, UniProt P04626)
60 kDa heat shock protein, mitochondrial: 60 kDa heat shock protein, mitochondrial (Homo sapiens, UniProt P10809)
SLC22A11: Solute carrier family 22 member 11 (SLC22A11, Homo sapiens, UniProt Q9NSA0)

Cn1nc2c(=O)n(C3CC3)cnc2c1[C@](O)(c1cnc(C(F)(F)F)c(Cl)c1)C(F)(F)F
IC50 (CYP2C19; enzyme activity, inhibitor; human, liver microsomes; pH 7.4): > 20 µM

O=C1CC[C@H](N2Cc3cc(N4CCN(CC5CCN(c6ccc([C@@H]7c8ccc(O)cc8CC[C@@H]7c7ccccc7)cc6)CC5)CC4)ccc3C2=O)C(=O)N1
IC50 (Androgen receptor (AR, Homo sapiens, UniProt P10275); ligand displacement, radioligand): 0.1 µM

O=C1c2cccc3c2[C@H](CCC3)CN1[C@@H]1CN2CCC1CC2
Ki (5-hydroxytryptamine receptor 3A (HTR3A, Homo sapiens, UniProt P46098); ligand displacement, radioligand): 0.000246 µM

COc1ccc2[nH]c(C(=O)Nc3nc(CC(=O)O)cs3)cc2c1
IC50 (ERBB2; enzyme activity, inhibitor): 1.77 µM

CNC(=O)c1ccc(Nc2ncc(C(F)(F)F)c(NCc3nccnc3N(C)S(C)(=O)=O)n2)cc1
IC50 (cGMP-dependent 3',5'-cyclic phosphodiesterase (PDE2A, Homo sapiens, UniProt O00408); enzyme activity, inhibitor): 3.8 µM

Cc1nn(C)c2ncc(C(=O)NCC3CC(Br)=NO3)c(Cl)c12 (stereo not drawn)
IC50 (60 kDa heat shock protein, mitochondrial; ATPase activity, inhibitor): > 250 µM

O=C(O)Cc1csc(NC(=O)c2cc3ccccc3[nH]2)n1
IC50 (ERBB2; enzyme activity, inhibitor): 0.618 µM

Cn1ncc2c(Cl)c(C(=O)NCc3ccccc3)cnc21
IC50 (60 kDa heat shock protein, mitochondrial; ATPase activity, inhibitor): > 250 µM

Cn1c(=O)c2c(ncn2C)n(C)c1=O
IC50 (SLC22A11; transporter uptake, inhibitor, radiometric; oocytes): 575 µM

COC(=O)Nc1nc2ccc(C(=O)c3ccccc3)cc2[nH]1
IC50 (Tyrosine-protein kinase ABL1 (ABL1, Homo sapiens, UniProt P00519); enzyme activity, inhibitor, mobility shift): 1.78 µM

O=C1CCc2ccccc2O1
Ki (Carbonic anhydrase 2 (CA2, Homo sapiens, UniProt P00918); enzyme activity, inhibitor, stopped-flow): 48.5 µM

Cn1nc2c(=O)n(C3CC3)ncc2c1[C@](O)(c1cnc(C(F)(F)F)c(Cl)c1)C(F)(F)F
IC50 (CYP2C19; enzyme activity, inhibitor; human, liver microsomes; pH 7.4): > 20 µM

Cn1cncc1[C@@](N)(c1ccc(Cl)cc1)c1ccc2c(c1)c(-c1cccc(Cl)c1)cc(=O)n2C
Ki (CYP2C19; enzyme activity, inhibitor; human, liver microsomes): 0.75 µM

CC(C)(C)OC(=O)N1CCN(Cc2ccn(Cc3ccc(Cl)cc3)c(=O)c2O)CC1
IC50 (Lysine-specific demethylase 3B (KDM3B, Homo sapiens, UniProt Q7LBC6); enzyme activity, inhibitor, AlphaScreen): 4.79 µM

Nc1ncnc2c1ncn2[C@@H]1O[C@H](CO)[C@@H](O)[C@H]1O
IC50 (SLC22A11; transporter uptake, inhibitor, radiometric; oocytes): > 2000 µM
